Screens deposited in PubChem BioAssay by several laboratories.
Yeast lifespan up = compounds extending yeast replicative lifespan, primary screen, S. cerevisiae, OD615. S. cerevisiae growth with nicotinamide; deaD strain in restrictive glucose medium. inhibition of the nicotinamide effect, % at 10 µM. hit rate 0.68% among 130,000. AID 775, 2007;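 active = inhibition above a set limit, placed 3 SD over the median of all compounds, cut at about 26% in these data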;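 note: 0% = nicotinamide-treated wells and 100% = cells grown without nicotinamide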
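Assay system: engineered S. cerevisiae DeaD replicative-lifespan strain, galactose-grown log-phase cells; Buffer or medium: CSMM-D glucose medium, restrictive; Probe or stimulus: nicotinamide 1.5 mM; Compound: single dose 10 µM compound, 0.25% DMSO; Schedule: 4 h preincubation then 48 h treatment at 30 °C; Technique: OD615 measurement.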
p47phox inh = p47phox/p22phox peptide binding inhibitors, primary screen, biochemical, uHTS, NADPH oxidase regulatory subunit | fluorescence polarization, 2 h | Neutrophil cytosol factor 1 (Homo sapiens), P14598 | inhibition, % at 24.7 µM | hit rate 0.53% among 220,000;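 active = inhibition above about 30%, limit read from the data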;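 note: 0% = p47phox with labelled peptide and 100% = labelled peptide alone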
Target sequence (P14598 whole entry, looked up): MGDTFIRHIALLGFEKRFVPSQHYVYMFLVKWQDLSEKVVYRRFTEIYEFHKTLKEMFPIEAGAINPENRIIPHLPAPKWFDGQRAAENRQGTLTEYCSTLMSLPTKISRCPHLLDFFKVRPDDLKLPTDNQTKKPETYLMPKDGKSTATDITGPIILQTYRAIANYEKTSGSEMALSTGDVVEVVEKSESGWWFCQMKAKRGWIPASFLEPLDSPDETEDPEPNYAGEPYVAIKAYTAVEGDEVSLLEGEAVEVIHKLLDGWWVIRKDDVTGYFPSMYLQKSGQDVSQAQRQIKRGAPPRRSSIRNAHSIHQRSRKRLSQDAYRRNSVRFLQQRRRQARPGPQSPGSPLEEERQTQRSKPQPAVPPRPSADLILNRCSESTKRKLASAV
TbHK1 inh = Trypanosoma brucei hexokinase 1 inhibitors, primary screen, biochemical, G6PDH-coupled NADH absorbance, MLSCN library; recombinant TbHK1, G6PDH-coupled NADH A340; hexokinase 1 [Trypanosoma brucei]; inhibition, % at 10 µM; hit rate 0.11% among 220,000; AID 1430, 2008;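 active = inhibition of 50% or more in the single-dose primary screen; inactive = inhibition below 50%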
Yeast growth inh = growth inhibitors of yeast BB579 in restrictive medium, primary screen, yeast lifespan-shortening project, S. cerevisiae. hit rate 0.51% among 140,000. inhibition, % at 10 µM. OD615, 48 h. AID 804, 2007;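 active = inhibition above a set limit, 3 SD over the mean compound inhibition, cut at about 44% in these data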
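Test system: DeaD yeast strain BB579 / Buffer or medium: restrictive glucose-based CSMM-D medium / Doses: single 10 µM dose / Schedule: 4 h cell preincubation, 48 h compound exposure, 30 °C humidified / Technique: culture absorbance at 615 nm / Controls: amphotericin B positive control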
RBBP9 inh = human RBBP9 inhibitors, primary screen, biochemical, fluorescence polarization, FP-Rh probe, HTS; Serine hydrolase RBBP9 (Homo sapiens), O75884; recombinant RBBP9; inhibition, % at 7.94 µM; hit rate 0.2% among 220,000;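 active = inhibition above the campaign mean of all tested compounds plus 3 SD, cut at about 14% in these data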;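 note: plate controls were DMSO wells with RBBP9 for no effect and wells lacking RBBP9 protein for full effect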
Target sequence (O75884 whole entry, looked up): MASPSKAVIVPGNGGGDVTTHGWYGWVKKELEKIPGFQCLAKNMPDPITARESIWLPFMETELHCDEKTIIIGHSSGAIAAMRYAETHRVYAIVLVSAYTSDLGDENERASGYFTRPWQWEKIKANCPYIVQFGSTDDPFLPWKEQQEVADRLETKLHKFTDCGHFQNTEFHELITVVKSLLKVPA
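Test system: recombinant human RBBP9; Timing: 30 min then 45 min, 25 °C; Detection: fluorescence polarization; Control set: RBBP9 with DMSO as uninhibited control, no-protein wells as full inhibition; Compound dosing: one concentration, 7.94 µM nominal, 0.794% DMSO; Probe or stimulus: FP-Rh activity-based probe, 375 nM before mixing.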
sdo1 growth = growth rescue of sdo1-depleted yeast, primary screen, S. cerevisiae, bone marrow failure model; S. cerevisiae sdo1-depleted JHY4D growth rescue, OD600 30 h; active compounds read high; pdr5 snq2 efflux-pump mutant strain; z-score at 10 µM; hit rate 0.21% among 140,000; AID 817, 2007;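 active = z-score above 3 at both the 24 hr and the 30 hr optical density reads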;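 note: z-score against mean and SD of all compound wells on the same plate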
Active calls of the source: *; . = no result given. An excerpt weighted towards active compounds, which were near 1.6% of everything screened.

SMILES	Yeast lifespan up	p47phox inh	TbHK1 inh	Yeast growth inh	RBBP9 inh	sdo1 growth
COc1ccc(N(CC(=O)NCc2ccccc2)C(=O)CCC(=O)Nc2cc(C)ccn2)c(OC)c1	.	-2	-8	.	2	.
CCc1cc(=O)oc2cc(C)c(CN3CCCC(C)C3)c(O)c12 (stereo not drawn)	30*	-13	-1	-35	14	-0.49
N#Cc1c(-c2ccccc2)c(-c2ccccc2)nn(CC(=O)NNC(=O)Nc2ccccc2)c1=O	62*	9	-6	-10	-2	-0.36
O=C(Oc1ccc(=O)n(-c2ccccc2)n1)c1ccc(Cl)cc1	51*	-15	-6	-34	0	-0.34
Cn1c(N)c(C(=O)COC(=O)c2ccc(Cl)c(S(=O)(=O)N3CCCC3)c2)c(=O)n(C)c1=O	.	-2	1	.	1	.
COc1ccc(CNC(N)=O)cc1	.	-7	3	-22	8	-1.1
NS(=O)(=O)c1ccc(Oc2ccc(S(N)(=O)=O)cc2)cc1	.	-2	8	.	-3	.
CCOC(=O)c1ccc(NC(=O)c2ccccc2[N+](=O)[O-])cc1	-3	-6	-2	3	0	-0.91
CCn1cc(C(=O)O)c(=O)c2cnc(N3CCN(C(=S)Nc4ccccc4Cl)CC3)nc21	.	-1	-10	.	-3	.
O=C(Oc1ccc(-c2cnc3ccccc3n2)cc1)c1cc([N+](=O)[O-])ccc1Cl	-2	35*	-5	-27	0	-1.3
COc1cc(CNCCN2CCOCC2)ccc1OCc1cccc(Cl)c1	-15	-8	3	53*	0	0.1
CC(C)c1cc[n+](-c2nc([O-])sc2C=O)cc1	31*	-22	-16	-18	-10	0.44
CC(Oc1ccc(Cl)cc1Cl)C(=O)N(C)c1ccccc1 (stereo not drawn)	.	2	5	.	-3	.
COC(=O)c1nn(-c2cccc(C)c2)c2nnc(Cc3ccccc3)c(=O)n12	26*	0	6	-16	-10	0.48
CCN(CC)CC(=O)c1ccc(-c2ccccc2)cc1	-29	-7	1	-11	-3	-0.18
Cn1ncc(C#N)c1/N=C/N1CCCCCC1	-9	-10	2	-24	-3	0.91
CC(C)Cn1cnc2c(c(-c3ccccc3)c(-c3ccccc3)n2Cc2ccco2)c1=N	28*	-21	6	-39	-7	-2.5
C=CCc1c(C)c(C#N)c2nc3ccccc3n2c1NCCN(C)C	-1	-12	-10	57*	-9	-1.9
Cc1ccc(C)c(NC(=O)CSc2nnc(-c3ccncc3)n2N)c1	24	34*	-9	-62	-12	0.37
CCc1ccccc1N1CSC2=C(C#N)C(c3cc(OC)c(OC)cc3OC)CC(=O)N2C1 (stereo not drawn)	-14	31*	-12	-40	-2	-0.13
O=c1/c(=C\c2cc([N+](=O)[O-])cc([N+](=O)[O-])c2O)sc2nc3ccccc3n12	.	-76	60*	.	-8	.
CC(=O)Nc1ccc(OCCC[n+]2ccccc2)cc1	.	0	-4	.	-6	.
Cc1ccccc1OCCn1cnc2c(N)ncnc21	.	41*	7	-9	5	0.94
Nc1nonc1C(=O)NCCN=Cc1cc(Cc2ccccc2)cc(Br)c1O	-12	-8	24	99*	-1	-1.8
Cc1cccc(CCNC(=O)C2CCN(S(=O)(=O)c3cccc4nsnc34)CC2)c1	-2	-12	-11	-87	-2	-0.55
SMILES	Yeast lifespan up	p47phox inh	TbHK1 inh	Yeast growth inh	RBBP9 inh	sdo1 growth
CCCCCCC1C(C#N)=C(N)OC2=C1C(=O)CC(C)(C)C2 (stereo not drawn)	40*	-23	8	-19	3	-0.89
CC1(C)CC(/C=C/c2ccccc2)=Nc2ccccc2N1	.	-7	-36	.	5	.
Cc1cc(OCC(=O)Nc2ccncc2)ccc1[N+](=O)[O-]	.	4	-10	.	-1	.
COc1ccc2nc(C)cc(SCC(=O)N/N=C/c3ccccc3)c2c1	-6	20	7	4	5	-0.26
COCCn1cnc2c(c1=O)c1nc3ccccc3nc1n2/N=C/c1cccc(OC)c1	.	-30	-38	.	-7	.
COC(=O)c1ccccc1NC(=S)NC(=O)COc1ccccc1	-18	6	-2	-29	4	-0.37
Cc1ccc(NS(=O)(=O)c2cc(NC(=O)c3ccc4c(c3)NC(=O)CS4)ccc2Cl)c(C)c1	.	-34	1	.	-126	.
CCOc1cc(N2CCOCC2)c(OCC)cc1NC(=O)CSc1ncn[nH]1	.	26	-9	.	0	.
Cc1ccc2nc3sc(-c4nnc(-c5ccccc5[N+](=O)[O-])o4)c(N)c3cc2c1	-13	44*	9	-44	0	0.18
Oc1c(I)cc(Cl)c2cccnc12	-9	8	28	98*	-8	-2
Cc1cc(=O)oc2c(CN(C)Cc3ccccc3)c(O)ccc12	-6	-10	-31	-55	1	0.66
O=C(COc1ccc(Cl)cc1)NC1=NN(c2ccccc2)C(=O)C1	0	-12	-3	62*	-4	0.37
CCOc1ccccc1/C=c1\sc2ncnn2c1=O	49*	-4	-11	-43	0	0.49
O=S1(=O)CC(O)C(NCCO)C1 (stereo not drawn)	.	1	0	.	11	.
CCOC(=O)c1nc(-c2ccc(OC)c(OC)c2)no1	.	-3	-6	.	-6	.
Cc1ccc(O)c(-c2cc(-c3cccc(F)c3)n[nH]2)c1	-13	-13	1	99*	-14	-2.2
COc1ccc(C2C(C#N)=C(N)Oc3cc4c(cc32)OCO4)cc1 (stereo not drawn)	-1	64*	4	-12	-9	-2.5
COc1cc(NC(=O)c2cc(C)on2)cc(C(=O)Nc2cccc(C(F)(F)F)c2)c1	.	43*	-12	.	.	.
Cn1cccc1Cc1nnc(SCC(=O)N2CCCC2)n1CCc1ccccc1	-5	3	-2	0	-8	0.74
COc1ccccc1N1CC(C(=O)Nc2nnc(SCc3ccccn3)s2)CC1=O (stereo not drawn)	30*	-2	0	-14	-8	0.98
CC(NCc1ccc(N(C)C)cc1)C1CC2CCC1C2 (stereo not drawn)	47*	1	-4	-7	2	0.53
COc1ccc(Cc2nc(C(=O)NCc3ccccc3OC)cs2)cc1	-16	31*	8	-48	3	-0.97
NC(N)=Nc1nc2ccccc2o1	.	-6	-11	.	-3	.
O=C(Nc1scc(-c2ccccc2)c1C(=O)O)c1ccco1	42*	-3	-23	-2	-9	1.7
COc1cc(SC)ccc1C(=O)Nc1nccs1	.	-5	-19	.	-6	.
CCNC(=S)N/N=C1\C(=O)c2cccc3cccc1c23	-14	-18	-32	-29	1	-1.7
COc1ccc(C(=O)CN2C(=O)NC(C)(c3ccccc3)C2=O)cc1OC (stereo not drawn)	-16	-14	-6	-25	-6	-0.57
